Experimental findings from ChEMBL document CHEMBL1136549, “Novel antifungal beta-amino acids: synthesis and activity against Candida albicans” (Bioorg Med Chem Lett, 2003) are described below.

Molecules are shown by their SMILES. ≈ marks a conversion by molar mass, not a printed value.

The assay has as its system Candida albicans. Kind of assay: In vitro inhibitory activity against Candida albicans. The assay is classed as functional, organism-based. In short, it runs like this:
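Microbroth dilution; C. albicans ATCC 36082, inoculum 10³ cfu/mL in YNB medium (yeast-nitrogen base 6.7 g/L, glucose 10 g/L, pH 7). Incubated 24 h at 37 °C; growth read photo-/nephelometrically at 360 nm; IC₅₀ determined.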

[1] abbreviates: Candida albicans, read-out: IC50.

With `N[C@H]1CSC[C@H]1C(=O)O`, the IC50 (in general, the concentration at which inhibition is half-maximal) was 64 µg/mL (≈ 435 µM).
With `C=C1C[C@H](N)[C@H](C(=O)NO)C1`, the IC50 under setting [1] was 32 µg/mL (≈ 205 µM).
In the case of `N[C@H]1COC[C@H]1C(=O)O`, the IC50 under setting [1] is 32 µg/mL (≈ 244 µM).
`C=C1C[C@H](NCC)[C@H](C(=O)O)C1` gave an IC50 of 128 µg/mL (≈ 756 µM).
For `N[C@H]1CC2(CC2)C[C@H]1C(=O)O`, the IC50 under setting [1] is 32 µg/mL (≈ 206 µM).
On to `N[C@H]1CCC[C@H]1C(F)(F)F`, for which the IC50 under setting [1] turned out to be 1 µg/mL (≈ 6.53 µM).
In turn, `C=C1C[C@@H](CO)[C@@H](N)C1` registered an IC50 above 256 µg/mL.
As to `C=C1C[C@H](NC(=O)OC(C)(C)C)[C@H](C(=O)O)C1`, under setting [1], the IC50 amounted to 16 µg/mL (≈ 66.3 µM).
Turning to `C=C1CC[C@@H](C(=O)O)[C@@H](N)C1.Cl`, the concentration for half-maximal inhibition (IC50) under setting [1] is 16 µg/mL.
`Cl.N[C@H]1CCC[C@H]1P(=O)(O)O` returned an IC50 above 256 µg/mL.
In the case of `C=C1C[C@@H](N)[C@@H](C(=O)O)C1.Cl`, the IC50 was found to be 128 µg/mL.
With `C=C1CC[C@@H](C(=O)O)[C@H]1N.Cl`, under setting [1], the IC50 was determined as 32 µg/mL.
As to `C=C1C[C@@H](C(=O)O)[C@H]1N.Cl`, the IC50 is above 256 µg/mL.
Still for that read-out and setting: next, `Cl.N[C@H]1CCC[C@H]1S(=O)(=O)O`: above 256 µg/mL; `Cl.Cl.N[C@H]1CCN[C@H]1C(=O)O`: above 256 µg/mL.
`C=C1C[C@H](N)[C@H](C(=O)NC)C1.Cl`: the IC50 under setting [1] was determined as 32 µg/mL.
Compound `C=C1CC[C@H](N)[C@H](C(=O)O)C1.Cl` registered an IC50 above 256 µg/mL.
On the same count and under the same terms, as for `C[C@]1(N)CCC[C@H]1C(=O)O.Cl`, the figure is 64 µg/mL.
`C=C1C[C@H](C(=O)O)[C@@H](N)C1.Cl` showed an IC50 of 128 µg/mL.
For the compound `Cl.N[C@H]1CCCC[C@H]1C(=O)O`, the IC50 came to 128 µg/mL.
Turning to `CCCC(N)CC(=O)O.Cl` (configuration not stated), the IC50 is above 256 µg/mL.
With `Cl.N[C@H]1CCC[C@H]1C(=O)O`, under setting [1], the IC50 was found to be 0.13 µg/mL.
`Cl.N[C@H]1CC(F)(F)C[C@H]1C(=O)O` displayed an IC50 of 128 µg/mL.
Still for that read-out and setting: next, `C=C1C[C@H](N)[C@@H]1C(=O)O.Cl`: above 256 µg/mL; `CC1CC[C@@H](C(=O)O)[C@H]1N.Cl` (some centres not stated): 128 µg/mL.
In the case of `Cl.N[C@H]1C=CCC[C@H]1C(=O)O`, the IC50 under setting [1] is 0.03 µg/mL.
For the compound `C=C1C[C@H](N)[C@H](C(=O)N[C@H](CC(C)C)C(=O)O)C1.Cl`, the IC50 under setting [1] stood at 16 µg/mL.
In turn, `C=C1C[C@H](N)[C@H](c2nnn[nH]2)C1.Cl` yielded an IC50 of 128 µg/mL.
For `C=C1CN[C@H](C(=O)O)C1.Cl`, under setting [1], the IC50 was 32 µg/mL.
As for `CC1C=C(C(=O)O)C(N)C1.Cl` (configuration not stated), the IC50 under setting [1] was determined as 16 µg/mL.
`CC1=C[C@@H](C(=O)O)[C@@H](N)C1.Cl`: the half-inhibitory concentration (IC50) under setting [1] was 32 µg/mL.
For the compound `CC1(C)C[C@H](N)[C@H](C(=O)O)C1.Cl`, the half-maximal inhibitory concentration (IC50) worked out at 256 µg/mL.
`C=CC1C[C@H](N)[C@H](C(=O)O)C1.Cl` (some centres not stated) returned an IC50 of 128 µg/mL.
Turning to `Cl.N[C@H]1CC2(C[C@H]1C(=O)O)OCCO2`, under setting [1], the IC50 amounted to 32 µg/mL.
Regarding `Cl.N[C@H]1CCS[C@H]1C(=O)O`, the half-inhibitory concentration (IC50) was above 256 µg/mL.
For the compound `C=C1C[C@H](NC(=O)[C@@H](N)CC(C)C)[C@H](C(=O)O)C1.Cl`, under setting [1], the IC50 was 2 µg/mL.
In the case of `C=C=C1C[C@H](N)[C@H](C(=O)O)C1.Cl`, the half-inhibitory concentration (IC50) came out at 128 µg/mL.
For the compound `Cl.N[C@H]1C=CCO[C@H]1C(=O)O`, the IC50 stood at 64 µg/mL.
`CC1=C[C@H](N)[C@H](C(=O)O)C1.Cl`: under setting [1], the IC50 was found to be 8 µg/mL.
Same read-out and setting: next, `C=C1C[C@H](N)[C@H](C(=O)OC)C1.Cl`: 2 µg/mL.
As for `CCCC/C=C1/C[C@H](N)[C@H](C(=O)O)C1.Cl`, the IC50 came out at 128 µg/mL.
For `Cl.N[C@H]1CC[C@H]1C(=O)O`, the IC50 was found to be 128 µg/mL.
As to `Cl.N[C@H]1CC=CC[C@H]1C(=O)O`, the IC50 is 128 µg/mL.
`Cl.N[C@H]1CC(O)C[C@H]1C(=O)O` (some centres not stated) gave an IC50 of 128 µg/mL.
In turn, `C=C1C[C@H](N)[C@H](C(=O)O)C1C.Cl` (some centres not stated) showed an IC50 of 128 µg/mL.
Regarding `Cl.N[C@H]1C=CC[C@H]1C(=O)O`, the IC50 under setting [1] is 0.5 µg/mL.
The same measure, in the same setting: next, `CC1C[C@H](N)[C@H](C(=O)O)C1.Cl` (mixture of isomers): 4 µg/mL.
For the compound `Cl.Cl.NC1C[C@H](N)[C@H](C(=O)O)C1` (mixture of isomers), the IC50 is 64 µg/mL.
Turning to `C=C1C[C@@H](C(=O)O)[C@@H](N)C1C.Cl` (mixture of isomers), the IC50 was 64 µg/mL.
For `CC1CC[C@H](N)[C@@H]1C(=O)O.Cl` (single isomer, unassigned; Diastereomer B), the IC50 stood at 16 µg/mL.
Turning to `CC1CC[C@H](N)[C@@H]1C(=O)O.Cl` (stereo in doubt), the IC50 under setting [1] is 8 µg/mL.
On the same count and under the same terms, as for `C=C1C[C@H](N)[C@H](C(=O)O)C1` [ICOFUNGIPEN], the figure is 0.13 µg/mL (≈ 0.921 µM).
